# APP 5'UTR act: activates APP 5'UTR luciferase reporter; SH-SY5Y APP 5'UTR luciferase reporter, luminescence; zero percent = DMSO vehicle wells; activation, % at 2 µM; hit rate 1% among 190,000; AID 1276;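 active = activation above a set limit, based on mean plus 3 SD of controls, cut at about 140% in these data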
# NF-kB expr up: NF-kB expression increase, human neuronal cells; NF-kB reporter expression; hits give high values; fold change at 12.5 µM; hit rate 1.6% among 190,000; in the data active = fold change above about 3.3
# STAT1 blocker: STAT1 signaling inhibition; NIH 3T3 STAT1-luciferase reporter, IFN-gamma, luminescence; inhibition, % at 5.5 µM; hit rate 0.35% among 200,000; AID 920;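 active = inhibition above a set limit, the mean inhibition across all tested compounds plus 3 SD, cut at about 34% in these data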;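 also: 0% = IFN-gamma with DMSO and 100% = IFN-gamma with 300 µM nifuroxazide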
# STAT3 act: activators of IL-6 induced STAT3 signaling | activation (% of control), % at 5.6 µM | AID 871 | hit rate 0.91% among 190,000 | U3A cells, IL-6 STAT3-luciferase reporter, luminescence; 100% = signal with IL-6 EC80 alone;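 active = activation above the screen-wide mean of compound activation plus 3 SD, cut at about 130% in these data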;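 also: 0% = background luminescence of wells with medium and substrate only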
#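 System – human U3A cells carrying STAT3-luciferase construct · Probe or stimulus – Interleukin-6, 33 ng/mL · Schedule – compound 1 h, then IL-6 6 h at 37 °C · Signal – luminescence from STAT3-driven luciferase reporter · Evaluation – percent of IL-6-only median luminescence · Benchmarks – IL-6-only high control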
# STAT3 blocker: reduces IL-6 driven STAT3 reporter signal; U3A cells, IL-6 STAT3-luciferase reporter, luminescence; host cell line lacks STAT1; inhibition, % at 5.5 µM; hit rate 0.89% among 190,000; AID 862;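 active = inhibition above the mean inhibition across all screened compounds plus 3 SD, cut at about 44% in these data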;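 also: 0% = DMSO only wells and 100% = 100 µM nifuroxazide control wells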
# STAT1 activator: activators of IFN-gamma induced STAT1 signaling; activation (% of control), % at 5.5 µM; hit rate 2.6% among 200,000; NIH 3T3 STAT1-luciferase reporter, luminescence; 100% = IFN-gamma alone, no compound;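 active = activation above the screen-wide mean activation plus 3 SD, cut at about 130% in these data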;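 also: raw ratio to IFN-gamma control signal so 100% means no change and 0% no light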
# STAT1 activ conf: confirmation of STAT1 signaling activators | shares compounds with STAT1 activator | NIH 3T3 STAT1-luciferase reporter, IFN-gamma potentiation, luminescence; 100% = IFN-gamma EC80 alone, no compound | activation (% of control), % at 5.7 µM | hit rate 97% among 1,200 | AID 1262;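 active = activation above a set limit carried over from the earlier primary STAT1 screen, cut at about 140% in these data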;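 also: simple ratio to median IFN-gamma plus DMSO wells so 0% means no light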
# NFkB act STAT1ct: NF-kappaB activation in STAT1 activator counter-screen | HEK293T NF-kB luciferase reporter, TNF-alpha stimulated, luminescence; 100% = TNF-alpha with vehicle only | shares compounds with STAT1 activator | AID 1306 | activation (% of control), % at 5.7 µM | hit rate 43% among 1,200;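 active = activation above the mean of solvent-only control wells plus 3 SD, set per campaign, cut at about 130% in these data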;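 also: TNF-alpha given at a submaximal dose yielding about 80% of full reporter signal; values are well signal over median control so 100% means no change and 0% no light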
# STAT3 act 2: counter-screen for STAT1 activators: human STAT3 activation | shares compounds with STAT1 activator | U3A cells STAT3-luciferase reporter, IL-6, luminescence; cells lack STAT1; 100 = IL-6 alone, no compound effect | activation (% of control), % at 5.7 µM | hit rate 46% among 1,200 | AID 1316;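 active = activation above the solvent-only control well mean plus 3 SD, set per plate batch, cut at about 110% in these data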;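 also: 0% = no luminescence and 100% = median IL-6 plus DMSO wells; higher means more STAT3 reporter activation so hits are non-selective activators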
# Numbers without * were called inactive; / = no result shown. The list is not random: actives were taken first. Their share in the collection is about 4.9%.
SMILES,APP 5'UTR act,NF-kB expr up,STAT1 blocker,STAT3 act,STAT3 blocker,STAT1 activator,STAT1 activ conf,NFkB act STAT1ct,STAT3 act 2
O=S(=O)(Nc1nc2ccccc2nc1N1CCc2ccccc2C1)c1ccc(Br)cc1,64,1.8,-66,81,25,158*,181*,85,133*
Cc1cc(C)cc(CC(Cc2nc3ccccc3[nH]2)c2nc3ccccc3[nH]2)c1 (stereo unspecified),6,0.52,-2,102,7,102,/,/,/
CCOc1ccc(CCNC(=O)c2cccc(C#N)c2)cc1OCC,-3,1.1,12,98,8,91,/,/,/
Cc1ccc(CN2C(=O)N/C(=C/c3ccc4c(c3)n(C)c(=O)n4C)C2=O)cc1,-24,1.4,32,69,38,70,/,/,/
Cc1cccc(/C(N)=N/OC(=O)c2ccc(Cl)cc2Cl)c1,139*,2.2,-69,100,-3,161*,222*,126,114*
CCOC(=O)c1sc(N/N=C/c2ccccc2)nc1C,134,2.6,-56,111,-11,152*,183*,134*,107
C/C(=N\NC(=O)c1nn(C)c(C)c1Br)c1ccc(NC(=O)c2ccoc2C)cc1,57,1.2,-87,81,28,179*,119,115,89
O=[N+]([O-])c1ccccc1-c1nc(-c2ccc(Br)o2)no1,160*,0.99,-79,106,-7,170*,200*,132,137*
Cc1cnc(NC(=O)CSc2nnc(COc3c(C)cccc3C)o2)s1,-5,0.98,1,99,6,100,/,/,/
COc1cccc(/C=N/n2cnc3ccccc32)c1OC,152*,4.1*,-67,95,6,162*,205*,131,107
Nc1nc(-c2cccnc2)nc2sc3c(c12)CCCC3,93,5.6*,-67,98,6,159*,213*,146*,116*
CCCC(=O)Nc1cccc(-c2nc3cc(C)c(C)cc3o2)c1,135,3,-84,93,11,177*,201*,128,107
CCN(C(=O)CSc1nnc(-c2cccs2)o1)C1CCS(=O)(=O)C1 (stereo unspecified),-1,1.2,3,110,-10,97,/,/,/
CCN(CC)C(=O)COc1ccc(/C(C)=N/NC(=O)c2ccccc2O)cc1,-1,1.6,6,99,4,94,/,/,/
Cc1ccc(/C(N)=N/OC(=O)c2ccc(C)cc2Cl)cc1,162*,1.6,-72,67,41,164*,207*,97,81
Cc1nc(-c2ccc(NC(=O)c3ccccc3C)cc2)cs1,120,5.1*,-68,89,17,159*,178*,125,94
COCc1nc2ccccc2n1Cc1c(F)cccc1Cl,-1,0.98,1,95,8,97,/,/,/
OCCNc1c2ccccc2nc2ccccc12,6,0.92,-65,130,-26,158*,159*,133,117*
O=C(Nc1ccc2c(c1)Cc1ccccc1-2)c1ccco1,179*,4*,-81,87,18,174*,211*,139*,102
Cc1ccc(Nc2nc(N)nc(CSCCO)n2)cc1,57,2.1,-24,119,-20,121,/,/,/
CC(C)=CC(=O)Nc1nc2ccc([N+](=O)[O-])cc2s1,36,2.2,-91,100,7,181*,180*,126,107
CCCCOC(=O)Nc1ccc(C(N)=O)cc1,-7,1.5,-22,108,-9,120,/,/,/
CCOc1ccc(OCc2ccc(C(=O)N/N=C(\C)c3ccccn3)cc2)cc1,-78,2.1,-75,115,-16,169*,146*,188*,91
Nc1nc(CSCCO)nc(Nc2ccccc2)n1,3,1.2,-6,101,3,105,/,/,/
CC(Sc1n[nH]c(N)n1)C(=O)Nc1cccc(S(=O)(=O)N2CCOCC2)c1 (stereo unspecified),-13,1.2,0,105,1,99,/,/,/
SMILES,APP 5'UTR act,NF-kB expr up,STAT1 blocker,STAT3 act,STAT3 blocker,STAT1 activator,STAT1 activ conf,NFkB act STAT1ct,STAT3 act 2
CCC1(c2ccc(F)cc2)NC(=O)N(CC(=O)Nc2ccc(-c3nc4ccc(C)cc4s3)cc2)C1=O (stereo unspecified),214*,1.1,-79,97,4,169*,201*,133,112*
O=C(CCc1ccccc1)Nc1cc2c(cc1Cl)OCCO2,82,2.5,-62,117,-19,158*,181*,139*,115*
CN1CCN(NC(=S)Nc2ccc(OC(F)F)cc2)CC1,-2,1.6,-2,106,-2,99,/,/,/
Clc1ccc(-c2cnc(Oc3ccccc3)nc2)cc1,138*,2.4,-59,100,2,153*,190*,142*,109
COc1cccc2cc(-c3cn4ccc(C)cc4n3)c(=O)oc12,87,/,-76,86,20,169*,218*,134*,105
Cn1cc(Cl)c(C(=O)Nc2nc3ccc(Cl)cc3s2)n1,73,3.2,-56,94,11,151*,171*,138*,100
O=C(O)CC/C(=C\c1ccccc1[N+](=O)[O-])c1nc2ccccc2s1,20,1.1,-3,107,-8,103,/,/,/
CCNC(=S)NNC(=O)c1cccn(Cc2ccc(Cl)cc2Cl)c1=O,6,1,10,104,5,91,/,/,/
C=CCN(CC=C)C(=S)NC(=O)c1ccc(C)c(Br)c1,-2,2.1,5,96,4,95,/,/,/
COc1ccccc1OCCn1c(=O)sc2ccccc21,20,1.3,-2,90,17,102,/,/,/
COc1ccc(-n2c(C)cc(C(=O)Cn3nnc4ccccc4c3=O)c2C)cc1,18,1.3,-62,106,0,155*,176*,106,99
Cc1ccc(C(=O)OCC(=O)NC2CCCCC2)s1,43,0.96,-9,110,-4,107,/,/,/
COCC(C)Nc1ncnc2c1cnn2-c1ccc(Cl)cc1 (stereo unspecified),180*,4.9*,-69,86,24,163*,235*,141*,106
COc1ccc(-c2nc(C#N)c(NCc3ccc(C)cc3)o2)cc1OC,25,1.2,-4,99,5,104,/,/,/
CC(=O)c1c(C(C)=O)c(C)n(-c2ccc(C)c(NC(=O)c3ccccc3Cl)c2)c1C,11,0.85,14,100,0,87,/,/,/
Cc1ccc(C2NC(=S)NC3=C2C(=O)CC(C)(C)C3)cc1 (stereo unspecified),25,0.78,5,95,1,96,/,/,/
